# Measured values gathered from unrelated publications.
# Target: Myosin-IIIb (MYO3B, Homo sapiens, UniProt Q8WXR4)
# One construct used (Q8WXR4 1-1341): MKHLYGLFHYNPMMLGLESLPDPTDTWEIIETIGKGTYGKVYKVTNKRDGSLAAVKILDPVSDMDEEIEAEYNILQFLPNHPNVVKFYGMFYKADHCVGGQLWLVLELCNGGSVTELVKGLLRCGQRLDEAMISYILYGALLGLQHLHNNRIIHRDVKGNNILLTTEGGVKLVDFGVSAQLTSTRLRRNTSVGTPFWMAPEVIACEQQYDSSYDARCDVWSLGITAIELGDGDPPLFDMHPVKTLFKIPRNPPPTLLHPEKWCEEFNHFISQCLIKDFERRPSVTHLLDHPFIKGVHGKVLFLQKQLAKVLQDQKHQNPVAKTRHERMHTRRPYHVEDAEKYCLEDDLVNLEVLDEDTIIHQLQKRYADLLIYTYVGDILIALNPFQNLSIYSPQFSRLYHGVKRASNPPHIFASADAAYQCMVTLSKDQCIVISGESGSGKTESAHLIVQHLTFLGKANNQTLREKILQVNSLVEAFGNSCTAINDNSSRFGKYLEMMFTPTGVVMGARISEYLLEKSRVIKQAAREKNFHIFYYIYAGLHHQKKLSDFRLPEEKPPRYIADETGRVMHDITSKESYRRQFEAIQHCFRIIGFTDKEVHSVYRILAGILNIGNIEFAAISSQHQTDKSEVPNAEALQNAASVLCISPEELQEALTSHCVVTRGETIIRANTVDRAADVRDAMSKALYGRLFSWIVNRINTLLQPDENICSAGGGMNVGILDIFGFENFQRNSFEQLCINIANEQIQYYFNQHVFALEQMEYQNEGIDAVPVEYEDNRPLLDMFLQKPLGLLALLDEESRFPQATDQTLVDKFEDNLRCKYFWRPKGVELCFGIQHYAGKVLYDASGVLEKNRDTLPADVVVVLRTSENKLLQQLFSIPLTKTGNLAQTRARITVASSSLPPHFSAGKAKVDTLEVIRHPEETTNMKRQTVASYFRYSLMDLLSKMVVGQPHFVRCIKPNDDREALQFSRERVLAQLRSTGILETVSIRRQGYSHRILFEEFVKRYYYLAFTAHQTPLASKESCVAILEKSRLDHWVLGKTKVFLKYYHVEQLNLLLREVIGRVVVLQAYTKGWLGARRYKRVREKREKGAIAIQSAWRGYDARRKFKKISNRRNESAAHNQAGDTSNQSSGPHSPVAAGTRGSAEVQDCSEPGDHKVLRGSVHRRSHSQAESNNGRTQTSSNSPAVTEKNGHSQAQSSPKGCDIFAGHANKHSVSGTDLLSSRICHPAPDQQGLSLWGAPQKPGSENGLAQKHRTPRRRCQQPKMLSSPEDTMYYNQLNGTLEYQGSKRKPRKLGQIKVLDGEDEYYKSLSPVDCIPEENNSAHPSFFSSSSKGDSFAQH
SMILES,observed,technique,concentration,remaining binding [%]
C[C@@H]1CCN(c2nccc(-c3cnn4ncccc34)n2)C1,binding,,1 µM,100
CCC(=O)N[C@@H]1CC[C@H](C(=O)N(C)c2ccc(-c3nc4ccccc4o3)cc2)C1,cell-free assay,competition with immobilised ligand,1 µM,100
O=C(NCC1CCOCC1)c1n[nH]cc1NC(=O)c1c(F)cccc1F,binding,competition with immobilised ligand,1 µM,100
N[C@H]1CCN(c2nccc(-c3cnn4ncccc34)n2)C1,binding,,1 µM,100
Cc1cnc(Nc2ccc(C(=O)N3CCC(N4CCCC4)CC3)cc2)nc1-c1cc2ccccc2s1,binding,competition with immobilised ligand,1 µM,100
CC1=C(C#N)C(c2ccc3c(c2)c(NC(=O)c2ccccc2C)nn3C)C(C#N)=C(C)N1,binding,competition with immobilised ligand,1 µM,100
CN(CCCC(F)(F)F)c1nccc(-c2cnn3ncccc23)n1,binding,,1 µM,92
C[C@H](c1ccc(F)cc1)N(Cc1cccc(C(=O)O)c1)C(=O)c1cnc2ccccc2c1,binding,competition with immobilised ligand,1 µM,100
CN(c1nccc(-c2cnn3ncccc23)n1)C1CC1,binding,,1 µM,83
C[C@@H](c1ccc(-n2cnc3c(N)ncnc32)cc1)N1CCc2nn(C)c(Cc3ccccc3)c2C1=O,binding,competition with immobilised ligand,0.1 µM,77
CN(C)c1nccc(-c2cnc3ncccn23)n1,binding,,1 µM,79
COc1cnc(Nc2cccc(S(N)(=O)=O)c2)nc1N1CCN(c2ccccc2)C(=O)C1,binding,competition with immobilised ligand,1 µM,94
CN(C)c1nccc(-c2cnn3ncccc23)n1,binding,,1 µM,100
CNC(=O)[C@@H]1CC[C@@H](n2c(-c3ccc4cnccc4c3)nc3ccc(C(=O)NCc4cccc(C(N)=O)c4)cc32)C1,binding,competition with immobilised ligand,1 µM,98
O=C(c1ccc(Nc2ncc(Cl)c(-c3ccc(Cl)s3)n2)cc1)N1CCC(N2CCCC2)CC1,binding,competition with immobilised ligand,1 µM,100
Cc1nc(N2CC[C@@H](O)C2)ncc1-c1cc(C(F)(F)F)cc2[nH]ncc12,binding,competition with immobilised ligand,1 µM,93
O=C(c1ccc(Nc2ncc(Cl)c(-c3cc4ccccc4s3)n2)cc1)N1CCC(N2CCCC2)CC1,binding,competition with immobilised ligand,1 µM,100
FC(F)(F)c1ccc2c(c1)nc(-c1cccnc1)n2C1CC1,cell-free assay,competition with immobilised ligand,1 µM,67
COc1ncc2cc3ccccc3nc2c1C#N,binding,competition with immobilised ligand,5 µM,96
N#CC1(c2ccccn2)CCN(Cc2cc(C(=O)N3CCCC3)c(=O)n3ccccc23)CC1,cell-free assay,competition with immobilised ligand,1 µM,100
FC(F)(F)Oc1cccc(-c2cnc3ccc(-c4ccncc4)nn23)c1,cell-free assay,competition with immobilised ligand,5 µM,100
